What was measured:
Glucagon receptor = Glucagon receptor (Homo sapiens, UniProt P47871); assay: Agonist activity at human glucagon receptor expressed in HEK293 cells assessed as induction of cAMP accumulation incubated for 30 mins by HTRF assay; type: functional, cell-based
[1] = target: Glucagon-like peptide 1 receptor (Homo sapiens, UniProt P43220); assay: Agonist activity at human GLP-1 receptor expressed in HEK293 cells assessed as induction of cAMP accumulation incubated for 30 mins by HTRF assay; type: functional, cell-based
Chain of Glucagon-like peptide 1 receptor (P43220 whole entry): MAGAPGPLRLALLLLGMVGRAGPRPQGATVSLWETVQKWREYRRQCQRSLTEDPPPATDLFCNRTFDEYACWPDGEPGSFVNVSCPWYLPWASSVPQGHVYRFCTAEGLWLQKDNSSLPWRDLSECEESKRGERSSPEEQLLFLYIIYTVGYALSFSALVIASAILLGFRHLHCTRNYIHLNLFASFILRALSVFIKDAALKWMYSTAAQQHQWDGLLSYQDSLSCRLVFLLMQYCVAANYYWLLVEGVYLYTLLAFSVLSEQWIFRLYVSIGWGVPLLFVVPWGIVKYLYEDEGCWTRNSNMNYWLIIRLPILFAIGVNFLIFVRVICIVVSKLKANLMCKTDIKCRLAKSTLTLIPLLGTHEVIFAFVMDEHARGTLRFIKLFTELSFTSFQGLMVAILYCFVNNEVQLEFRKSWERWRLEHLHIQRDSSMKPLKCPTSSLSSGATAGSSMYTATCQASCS
Outline: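 HEK-293 cells stably expressing human receptor, grown in DMEM/10% FBS, frozen, thawed and washed in HBSS/20 mM HEPES/0.1% HSA; resuspended with 2 mM IBMX. 5000 cells/well incubated with peptide 30 min at room temperature; cAMP by HTRF kit, 1 h with reagents in lysis buffer, 665/620 nm fluorescence ratio.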

Carboxypeptidase B2 = target: T1, Carboxypeptidase B2 (Homo sapiens, UniProt Q96IY4); assay: Inhibition of TAFIalpha in human plasma incubated for 15 mins by chromogenic assay; type: cell-free
T1 sequence (Q96IY4 whole entry): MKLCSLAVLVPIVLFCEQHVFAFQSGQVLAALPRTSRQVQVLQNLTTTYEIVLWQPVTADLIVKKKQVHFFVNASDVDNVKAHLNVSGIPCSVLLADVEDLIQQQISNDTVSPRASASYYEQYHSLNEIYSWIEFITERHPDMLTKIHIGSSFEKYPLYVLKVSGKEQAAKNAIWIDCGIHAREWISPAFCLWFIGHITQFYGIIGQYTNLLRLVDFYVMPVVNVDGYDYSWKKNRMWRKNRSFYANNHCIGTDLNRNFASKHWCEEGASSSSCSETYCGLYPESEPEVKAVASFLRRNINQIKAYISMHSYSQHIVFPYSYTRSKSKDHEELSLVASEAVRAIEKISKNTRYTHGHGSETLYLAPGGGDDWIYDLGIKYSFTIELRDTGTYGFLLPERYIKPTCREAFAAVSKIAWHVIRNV
Outline: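 Plasma TAFI activity kit: TAFIa (2.5 μg/mL) preincubated with compound (from 2.5 mM DMSO stock) in 20 mM HEPES, 150 mM NaCl, pH 7.4, 15 min at room temperature; reaction started with developer (1:2 prediluted) and followed at 420 nm for 15 min. IC50 from serial dilutions in duplicate; mean (SEM) of n = 2 within one experiment.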

Chain of Glucagon receptor (P47871 whole entry): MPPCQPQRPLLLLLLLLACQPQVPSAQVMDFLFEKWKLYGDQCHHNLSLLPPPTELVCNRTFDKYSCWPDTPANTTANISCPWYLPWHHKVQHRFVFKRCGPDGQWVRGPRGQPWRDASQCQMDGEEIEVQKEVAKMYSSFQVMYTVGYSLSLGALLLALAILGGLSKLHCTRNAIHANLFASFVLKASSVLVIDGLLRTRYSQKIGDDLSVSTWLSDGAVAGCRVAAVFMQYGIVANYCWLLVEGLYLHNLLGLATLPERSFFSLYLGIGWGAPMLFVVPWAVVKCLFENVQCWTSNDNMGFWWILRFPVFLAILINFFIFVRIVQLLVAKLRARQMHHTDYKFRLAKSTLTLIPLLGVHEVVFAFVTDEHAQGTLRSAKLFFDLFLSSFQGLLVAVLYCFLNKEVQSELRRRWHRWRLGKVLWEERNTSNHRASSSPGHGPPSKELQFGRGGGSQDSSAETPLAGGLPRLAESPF

| Structure (SMILES) | EC50 (Glucagon receptor) [nM] | EC50 [1] [nM] | IC50 (Carboxypeptidase B2) [nM] |
| --- | --- | --- | --- |
| CC[C@H](C)[C@H](NC(=O)[C@H](Cc1ccccc1)NC(=O)[C@H](CC(=O)O)NC(=O)[C@H](CCC(N)=O)NC(=O)[C@H](C)NC(=O)[C@H](CCCNC(=N)N)NC(=O)[C@H](CCCNC(=N)N)NC(=O)[C@H](CO)NC(=O)[C@H](CC(=O)O)NC(=O)[C@H](CCSC)NC(=O)[C@H](CCC(N)=O)NC(=O)[C@H](CCCCN)NC(=O)[C@H](CO)NC(=O)[C@H](CC(C)C)NC(=O)[C@H](CC(=O)O)NC(=O)[C@H](CO)NC(=O)[C@@H](NC(=O)[C@H](Cc1ccccc1)NC(=O)[C@@H](NC(=O)CNC(=O)[C@H](CCC(N)=O)NC(=O)[C@H](CO)NC(=O)[C@@H](N)Cc1cnc[nH]1)[C@@H](C)O)[C@@H](C)O)C(=O)N[C@@H](CCC(=O)O)C(=O)N[C@@H](Cc1c[nH]c2ccccc12)C(=O)N[C@@H](CC(C)C)C(=O)N[C@@H](CCCCN)C(=O)N[C@@H](CC(N)=O)C(=O)NCC(=O)NCC(=O)N1CCC[C@H]1C(=O)N[C@@H](CO)C(=O)N[C@@H](CO)C(=O)NCC(=O)N[C@@H](C)C(=O)N1CCC[C@H]1C(=O)N1CCC[C@H]1C(=O)N1CCC[C@H]1C(=O)N[C@@H](CO)C(N)=O | 0.0286 | 0.0183 |  |
| CC[C@H](C)[C@H](NC(=O)[C@H](Cc1ccccc1)NC(=O)[C@H](CC(=O)O)NC(=O)[C@H](CCC(N)=O)NC(=O)[C@H](C)NC(=O)[C@H](CCCNC(=N)N)NC(=O)[C@H](CCCNC(=N)N)NC(=O)[C@H](CO)NC(=O)[C@H](CC(=O)O)NC(=O)[C@]1(C)CCC/C=C\CCC[C@](C)(NC(=O)[C@H](CC(=O)O)NC(=O)[C@H](CO)NC(=O)[C@@H](NC(=O)[C@H](Cc2ccccc2)NC(=O)[C@@H](NC(=O)CNC(=O)[C@H](CCC(N)=O)NC(=O)[C@H](CO)NC(=O)[C@@H](N)Cc2cnc[nH]2)[C@@H](C)O)[C@@H](C)O)C(=O)N[C@@H](CO)C(=O)N[C@@H](CCCCN)C(=O)N[C@@H](CCC(N)=O)C(=O)N1)C(=O)N[C@@H](CCC(=O)O)C(=O)N[C@@H](Cc1c[nH]c2ccccc12)C(=O)N[C@@H](CC(C)C)C(=O)N[C@@H](CCCCN)C(=O)N[C@@H](CC(N)=O)C(=O)NCC(=O)NCC(=O)N1CCC[C@H]1C(=O)N[C@@H](CO)C(=O)N[C@@H](CO)C(=O)NCC(=O)N[C@@H](C)C(=O)N1CCC[C@H]1C(=O)N1CCC[C@H]1C(=O)N1CCC[C@H]1C(=O)N[C@@H](CO)C(N)=O | 0.0023 | 0.0074 |  |
| CC(C)[C@@H]1NC(=O)[C@H](NC(=O)N[C@@H](CCCCN)C(=O)O)Cc2ccc(cc2)NC(=O)c2coc1n2 |  |  | 52 |
| CC(C)[C@@H]1NC(=O)[C@H](NC(=O)N[C@@H](CCCCN)C(=O)O)CCCCNC(=O)c2coc1n2 |  |  | 42 |
| CC(C)[C@@H]1NC(=O)[C@H](NC(=O)N[C@@H](CCCCN)C(=O)O)CCCCNC(=O)c2csc1n2 |  |  | 10 |

From ChEMBL document CHEMBL4665843, “Automated Design of Macrocycles for Therapeutic Applications: From Small Molecules to Peptides and Proteins” (J Med Chem, 2020)
